Compound activity: PubChem, Broad Institute
Rows were chosen to be rich in hits. Some 2.9% of all compounds tested hit in one or more screens of this group.
SIRT5 block = inhibitors of human sirtuin-5 desuccinylase. Purified SirT5, succinyl-peptide AMC, trypsin-coupled fluorescence. 330,000 compounds, 1.1% hits. inhibition, % at 15 µM; in the data active = inhibition above about 15%; inconclusive = no clear call, values can overlap the other calls
DENV2 CPE = DENV2-induced cell death inhibition; DENV2-infected cells, cytopathic effect rescue, plate reader; CPE inhibition, % at 9.99 µM; 350,000 compounds, 1.7% hits; AID 651640; in the data active = CPE inhibition above about 20%, passing the limit was not always enough; inconclusive = no clear call, values can overlap the other calls; tested in BHK-21 cells;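 also: 0% = median of neutral control wells and 100% = median of positive control wells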
E-sel inducer = E-selectin induction on HUVECs | P16581 | HUVEC E-selectin immunofluorescence imaging; normalized: neutral wells 0, TNF-alpha wells 100 | activation, % at 7.58 µM | 260,000 compounds, 0.37% hits | AID 686992;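 active = mean E-selectin-positive cell signal at least 10% of the positive control, reached in at least 60% of replicates, without over 20% cell loss; inconclusive = no rule given, readout overlaps actives, possibly toxicity-flagged; inactive = the rest, including those meeting only one limit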
Target sequence (P16581 whole entry, looked up): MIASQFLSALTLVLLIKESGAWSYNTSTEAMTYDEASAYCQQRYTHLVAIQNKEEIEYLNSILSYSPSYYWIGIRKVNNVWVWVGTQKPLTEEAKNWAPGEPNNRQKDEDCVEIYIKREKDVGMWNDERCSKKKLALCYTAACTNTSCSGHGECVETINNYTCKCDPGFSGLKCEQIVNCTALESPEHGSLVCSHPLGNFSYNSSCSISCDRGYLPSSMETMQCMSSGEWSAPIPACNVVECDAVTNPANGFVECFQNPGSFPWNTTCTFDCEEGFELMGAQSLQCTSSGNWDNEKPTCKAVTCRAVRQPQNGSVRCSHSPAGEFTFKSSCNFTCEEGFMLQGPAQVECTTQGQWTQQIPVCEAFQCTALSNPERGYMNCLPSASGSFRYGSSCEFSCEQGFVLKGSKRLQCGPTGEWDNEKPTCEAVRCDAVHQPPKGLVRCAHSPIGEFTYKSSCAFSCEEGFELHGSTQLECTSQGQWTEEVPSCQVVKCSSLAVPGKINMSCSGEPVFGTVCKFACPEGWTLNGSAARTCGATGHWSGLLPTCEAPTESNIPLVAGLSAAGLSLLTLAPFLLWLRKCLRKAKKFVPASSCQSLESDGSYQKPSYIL
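assay system = HUVEC, human umbilical vein endothelial cells | input = 3,000 HUVEC seeded per well | medium = EGM-2 growth medium on 0.1% gelatin-coated wells | dosing = one compound dose added by pin transfer | signal = immunofluorescence imaging | read-out basis = % PE-positive cells | control set = TNF-alpha, DMSO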
* hit, by the source's call; u = inconclusive; x = no result given; ! = a repeat was not active.

SMILES	SIRT5 block	DENV2 CPE	E-sel inducer
COCCCNC(=O)[C@@]1(Cc2ccccc2)N=C(c2ccc(OCCCO)cc2)O[C@H]1c1ccccc1	-2	1	x
C[C@H]1CN([C@@H](C)CO)C(=O)c2cc(NC(=O)Nc3ccc4c(c3)OCO4)ccc2O[C@@H]1CN(C)C(=O)Nc1ccc2c(c1)OCO2	-3	-6	0
C/C=C/c1ccc([C@@H]2[C@@H](CO)N3C(=O)CN(C(=O)Cc4cccnc4)C[C@@H]23)cc1	-2	0	0
O=C1CN(C(=O)c2c(F)cccc2F)C(c2ccc(F)cc2)c2cc(Br)ccc2N1 (configuration not stated)	3	0	2
CCCC(=O)Nc1ccc2c(c1)OC[C@@H](C)N(Cc1ccccc1F)C[C@@H](C)[C@@H](OC)CN(C)C2=O	0	-8	1
CC1(c2nnnn2Cc2ccccc2)CCC(=O)N1CCCn1ccnc1 (configuration not stated)	-1	26*	-5
Cc1cc(Cn2nc(C(=O)NCc3cccc(Br)c3)cc2-c2ccccc2)on1	x	1	0
C[C@H](CO)N1C[C@H](C)[C@H](CN(C)S(=O)(=O)c2ccc(F)cc2)Oc2ccc(NC(=O)Nc3ccc(F)cc3)cc2CC1=O	-4	u	3
COc1cc(Cl)c(C)cc1NC(=O)c1ccc2c(SCC(=O)O)c3c(nc2c1)CCCC3	-2	-4	1
Cc1ccc(S(=O)(=O)N(C)C[C@H]2Oc3ccc(NC(=O)CCC(F)(F)F)cc3C(=O)N([C@H](C)CO)C[C@@H]2C)cc1	9	29*	0
CCC(CCC(=O)NNC(=O)Cc1ccc([N+](=O)[O-])cc1)C(=O)O (configuration not stated)	1	1	1
Cc1ccc(C(C)C)c(OCCOCCN2CCNCC2)c1	1	-6	3
Cc1ccc(NC(=S)NC(=O)c2ccc(Br)o2)c(C)c1	-2	1	x
COc1ccc(-c2noc(CCCC(=O)NC3CCCCC3)n2)cc1OC	-4	10	0
C[C@H]1CN([C@@H](C)CO)C(=O)c2cccc(NC(=O)Nc3ccc(C(F)(F)F)cc3)c2O[C@H]1CN(C)S(=O)(=O)c1ccc(F)cc1	16*	-2	0
O=C(CN1CCOCC1)NCC[C@@H]1CC[C@H](NS(=O)(=O)c2ccc(Cl)cc2)[C@H](CO)O1	3	-4	0
C[C@H](CO)N1C[C@H](C)[C@H](CN(C)C)Oc2cc(-c3cncnc3)ccc2S1(=O)=O	-4	0	0
O=C(C1CCCC1)N1CCC(CC2CC(c3ccc(Cl)cc3)=NO2)(C(=O)NCC2CCCCC2)CC1 (configuration not stated)	0	-9	0
O=C(NC1CCCCC1)N[C@@H]1C=C[C@H](CC(=O)N2CCOCC2)O[C@H]1CO	2	-7	0
O=C(CSc1ncnc2c1nnn2Cc1ccc(F)cc1)NC1CCCCC1	4	x	2
Cc1ccc(O)c(C(=O)c2cc(C#N)c3nc4ccccc4n3c2)c1	2	8	x
O=C(O)CSc1nc2sc3c(c2c(=O)n1Cc1ccccc1)CCCCC3	4	0	0
CC(=O)c1ccc(OC2(C)CCN(Cc3ccc(C)cc3)C2)cc1 (configuration not stated)	x	-4	0
CC1=C(C(=O)N2CCOCC2)CC(CC(=O)NC2CCCCC2)C(=O)N1Cc1ccc(C(C)(C)C)cc1 (configuration not stated)	-2	-15	0
CCCCC(=O)NC(=S)Nc1cccc(NC(=O)c2ccccc2)c1	-2	-1	x
SMILES	SIRT5 block	DENV2 CPE	E-sel inducer
CCc1nnc(NC(=O)c2ccc(F)c(S(=O)(=O)N3CCCCC3)c2)s1	2	69*	1
Cc1ccccc1S(=O)(=O)N1CC(=O)N2[C@@H](CO)[C@H](c3ccc(C#CCC4CCCC4)cc3)[C@@H]2C1	16*	-1	-1
COc1ccc2c3c([nH]c2c1)[C@@H](CO)N(S(C)(=O)=O)CC31CN(C(=O)c2ccccc2)C1	x	23*	0
S=c1[nH]c2ncccc2o1	0	-6	x
Nc1ccn(CCCN2CCN(Cc3cccc4ccccc34)CC2)c(=O)n1	-2	-16	0
Cc1coc2c(C)c3oc(=O)c(CCC(=O)N[C@@H](C)C(=O)N[C@@H](Cc4ccccc4)C(=O)O)c(C)c3cc12	26*	-1	x
CN1[C@@H]2CN(C(=O)C3CCOCC3)c3ccccc3[C@@H]2[C@@H]1CO	-1	40*	0
Cc1[nH][nH]c(=O)c1C(c1cc([N+](=O)[O-])ccc1O)c1c(C)[nH][nH]c1=O	26*	-7	x
CCOC(=O)Cn1cnc2sc(C(=O)OC)c(C)c2c1=O	-1	2	x
CN(Cc1nc2ccccc2c(=O)[nH]1)C(=O)c1cccc(S(=O)(=O)N2CCc3ccccc32)c1	-2	44*	x
Nc1ccccc1C#Cc1ccc2[nH]ccc2c1	-5	-7	0
COc1ccc(-n2c(=O)c3c4c(sc3n(CC(=O)NC3CCCC3)c2=O)CCCC4)c(OC)c1	-5	-6	-1
C#Cc1ccc([C@@H]2C=C(C(=O)NCc3nc4ccccc4[nH]3)O[C@H](OCC)[C@H]2CCCO)cc1	1	22*!	0
COc1cccc(-c2cc(C(=O)NC3CCCC3)c3ccccc3n2)c1	6	-1	0
COc1ccc(C(C(=O)NCC2CCCO2)N(C(=O)Cn2nnc3ccccc32)c2ccc(NC(C)=O)cc2)cc1 (configuration not stated)	-5	18	0
CCCC(=O)N1CCC2(CC1)CN(S(C)(=O)=O)[C@H](CO)c1c2c2ccc(OC)cc2n1C	x	59*	0
C[C@@H]1CN([C@@H](C)CO)C(=O)c2cc(NC(=O)Nc3ccc4c(c3)OCO4)ccc2O[C@H]1CN(C)C(=O)Nc1ccc2c(c1)OCO2	2	-8	0
CC(C)Oc1ccc(C(=O)NN2C(=O)NC3(CCCCC3)C2=O)cc1	-4	68*	1
CO[C@@H]1CN(C)C(=O)c2cc(NS(C)(=O)=O)ccc2OC[C@@H](C)N(C(=O)CN(C)C)C[C@H]1C	-4	0	0
Cc1ccc2nc(N(CCCN(C)C)C(=O)c3ccco3)sc2c1	-4	1	15
Cc1cccc(NC(=O)C2CCN(S(=O)(=O)c3c(C)nn(C)c3C)CC2)n1	x	4	0
Cc1ccc(S(=O)(=O)N(C)C[C@H]2Oc3ccc(NC(=O)c4ccncc4)cc3C(=O)N([C@H](C)CO)C[C@H]2C)cc1	-2	42*	3
COc1cccc(OCc2nnc(SCc3cc(=O)[nH]c4ccccc34)o2)c1	0	-3	-1
COc1ccc2cc(-c3ccn[nH]3)ccc2c1	1	1	0
CCN(C[C@@H]1[C@@H](c2ccc(-c3ccccc3)cc2)[C@H](CO)N1C(C)=O)C(C)=O	3	22*	-1
Cc1cc(C2=NNC(=Nc3ccccc3)SC2)c(C)n1C	1	-2	2
O=C(CC1CC1)N1[C@H](CO)[C@H]2c3ccccc3N(S(=O)(=O)c3ccccc3)C[C@H]21	-1	-1	1
